Screening results (PubChem BioAssay)
rRNA inh HTS: inhibits bacterial ribosomal RNA function over humanized ribosomes | E. coli WT GFP vs humanized-ribosome RFP mutants, fluorescence, 24 h; stronger effect = lower value; DMSO median 0, no signal -100 | GFP signal change (wild-type ribosome), % (no concentration beside the values) | hit rate 1.6% among 350,000 | AID 720706;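 active means significant combined selectivity score with lowered wild-type GFP, culture density cut under 30%, mutant RFP and density less affected; inactive means any of these conditions unmet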
MLL AF4-AF9 inh: MLL-AF4/AF9 protein interaction inhibition; AlphaScreen, biotin-AF4 peptide binding to FLAG-AF9; inhibition, % at 10 µM; hit rate 0.47% among 350,000;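 active means every replicate reaching a set inhibition limit, whatever the replicate mean, cut at about 25% in these data; inconclusive means mean inhibition reaches that limit but some replicates miss it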
ERAP1 inh: ERAP1 (human) enzyme inhibition; Q9NZ08; recombinant ERAP1, Leu-AMC fluorescence, 60 min; inhibition, % at 10.7 µM; hit rate 0.15% among 340,000; AID 652197;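 active means mean replicate inhibition of at least 30%, or all replicates individually reaching that 30% level; inactive means mean below 30% and not every replicate reaching it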
E-selectin induc: induces E-selectin expression in human endothelial cells | P16581 | HUVEC E-selectin immunofluorescence imaging; normalized: neutral wells 0, TNF-alpha wells 100 | activation, % at 7.58 µM | hit rate 0.37% among 260,000;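 active means mean E-selectin-positive cell signal at least 10% of the positive control, reached in at least 60% of replicates, without over 20% cell loss; inconclusive means no rule given, readout overlaps actives, possibly toxicity-flagged; inactive means the rest, including those meeting only one limit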
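Assay system: HUVEC, human umbilical vein endothelial cells / Amount: 3,000 HUVEC/well / Controls: TNF-alpha positive control, DMSO neutral control / Compound dosing: single concentration / Medium: EGM-2 over gelatin coat / Evaluation: percent E-selectin-positive cells / Signal: immunofluorescence imaging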
SIRT5 block: blocks human SIRT5 desuccinylation of peptide. Q9NXA8. Purified SirT5, succinyl-peptide AMC, trypsin-coupled fluorescence. inhibition, % at 15 µM. hit rate 1.1% among 330,000; in the data active means inhibition above about 15%; inconclusive means no clear call, values can overlap the other calls
Target sequence (Q9NXA8 whole entry, looked up): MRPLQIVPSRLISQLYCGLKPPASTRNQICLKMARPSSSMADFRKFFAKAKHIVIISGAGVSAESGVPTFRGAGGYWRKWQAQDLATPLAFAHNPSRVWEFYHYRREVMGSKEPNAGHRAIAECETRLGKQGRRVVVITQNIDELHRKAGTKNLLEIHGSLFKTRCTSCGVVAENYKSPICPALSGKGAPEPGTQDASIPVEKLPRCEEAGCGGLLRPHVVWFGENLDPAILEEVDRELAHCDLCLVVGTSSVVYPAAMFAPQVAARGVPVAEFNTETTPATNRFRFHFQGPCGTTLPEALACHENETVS
S100A4 MyoIIA: S100A4-myosin IIA interaction inhibition; P26447; inhibition, % at 10.7 µM; hit rate 0.14% among 360,000; S100A4/TAMRA-MyoIIA peptide fluorescence polarization; AID 652163;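 active means mean inhibition of at least 70% across replicates, with every replicate also reaching that level; inconclusive means mean inhibition reaches 70% but some replicates fall short; inactive means mean inhibition below 70%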
Target sequence (P26447 whole entry, looked up): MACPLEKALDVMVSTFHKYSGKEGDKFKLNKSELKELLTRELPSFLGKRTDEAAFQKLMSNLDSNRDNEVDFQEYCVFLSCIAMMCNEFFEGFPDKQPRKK
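Material: S100A4 monomer protein / Buffer or medium: 50 mM HEPES pH 7.2, 10 mM CaCl2, 100 mM KCl / Times: 5 min incubation before reading / Benchmarks: neutral control DMSO, positive control TFP / Reagent: labelled myosin peptide probe, 5 nM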
Numbers stand for hits; n = inactive; u = inconclusive; x = not tested or not shown; ! = not active in a repeat. In the library only some 3.4% were active in any assay of this set; here they are far more common.

SMILES | rRNA inh HTS | MLL AF4-AF9 inh | ERAP1 inh | E-selectin induc | SIRT5 block | S100A4 MyoIIA
CN(C)S(=O)(=O)c1ccc(C(=O)OCC(=O)c2ccc3c(c2)NC(=O)CO3)cc1 | n | n | x | n | n | n
Cc1ccccc1OCC(=O)Nc1ccc(S(=O)(=O)N2CCCC2)cc1 | n | n | n | x | n | 113.6
O=C(N/N=C/c1ccncc1)c1ccc(COc2cccc3cccnc23)cc1 | -28 | n | n | x | n | n
Cc1ccc(CN(C)C[C@@H]2OCc3cnnn3CCCC(=O)N([C@H](C)CO)C[C@@H]2C)cc1 | n | n | n | n | 18 | n
O=C(Nc1ccccc1)Nc1ncc([N+](=O)[O-])s1 | n | n | n | x | n | n
O=S(=O)(c1ccc(F)cc1)N1CCCCN2[C@H](CO)[C@@H](c3ccc(C#CC4CC4)cc3)[C@H]2C1 | n | n | n | n | n | n
Cc1ccc(S(=O)(=O)NNC(=S)Nc2ccc(Cl)cc2)cc1 | -28 | n | n | n | n | n
C=CC(=O)Nc1cccc(Oc2ccnc(Nc3ccc(N4CCN(C)CC4)cc3)n2)c1 | n | 70.1 | n | n | n | n
COc1ccc(NC(=O)c2ccc3[nH]c(C)c(C)c3c2)c(OC)c1 | -14.7 | n | n | n | n | n
Nc1nnc(CC(=O)N/N=C/c2cc([N+](=O)[O-])cc(Br)c2O)s1 | n | n | n | x | 47.0 | n
COc1cccc(OC)c1C(=O)Nc1ccc2c(c1)Cc1ccccc1-2 | -22.9 | n | n | x | n | n
O=C(NCc1ccccc1Cl)[C@H]1CCCN1C(=O)[C@H]1CCCN1C(=O)c1cccc2ccccc12 | -23 | n | x | n | n | n
Cc1ccc(S(=O)(=O)N(C)C[C@@H]2Oc3ccc(N(C)C)cc3C(=O)N([C@@H](C)CO)C[C@@H]2C)cc1 | n | n | n | n | n | n
C[C@@H]1CN([C@@H](C)CO)C(=O)c2cc(-c3cccc(F)c3)cnc2O[C@@H]1CN(C)CC1CCOCC1 | n | n | n | n | n | n
NC(=O)c1c(NC(=O)c2ccccc2C(=O)O)sc2c1CCCC2 | n | n | n | n | n | n
Nc1nc(Cl)cc(Nc2ccccc2Cl)n1 | n | u | n | n | n | n
O=S(=O)(Cc1ccccc1)N1CC2(C1)[C@H](c1ccccc1)[C@@H](CO)N2CC1CCOCC1 | n | n | n | n | n | n
COc1ccc(Cl)cc1NC(=O)Nc1cccc([N+](=O)[O-])c1C | -31.8 | x | n | x | n | n
C[C@H]1CN([C@@H](C)CO)C(=O)CCCn2nncc2CO[C@H]1CN(C)Cc1cccnc1 | n | n | n | n | n | n
O=C1NC[C@H](CCCCN2C[C@H](Cc3ccc(O)cc3)N(CCC3CCCCC3)C(=O)C2=O)N(CCc2ccc(O)cc2)C1=O | -24.6 | n | n | x | n | n
COc1ccccc1CN1[C@H](CO)[C@@H]2c3ccccc3N(C(=O)c3cccnc3)C[C@@H]21 | n | n | n | n | n | n
CC(=O)NCc1ccc(C(=O)CN2C(=O)NC3(CCCCC3C)C2=O)s1 (centres undefined) | n | n | n | n | 15.3 | n
Cn1c(C(=O)NCCN2CCOCC2)cc2c(=O)n3ccccc3nc21 | n | n | n | x | n | n
C[C@@H]1CN([C@@H](C)CO)C(=O)c2cc(N(C)C)ccc2O[C@H]1CN(C)Cc1ccc(-c2ccccc2)cc1 | n | 34 | n | x | n | n
S=c1[nH]nc(C(c2ccccc2)C2CCCCC2)o1 (centres undefined) | -27 | n | n | x | n | n
SMILES | rRNA inh HTS | MLL AF4-AF9 inh | ERAP1 inh | E-selectin induc | SIRT5 block | S100A4 MyoIIA
COc1cc2ccccc2cc1C(=O)Nc1ccc(C)cc1 | n | n | n | x | n | n
C[C@H](CO)N1C[C@H](C)[C@H](CN(C)Cc2ccccc2)Oc2ccc(N(C)C)cc2CC1=O | n | n | n | n | n | n
COC(=O)c1c(NC(=O)c2ccccc2C(=O)O)sc2c1CCC2 | -21 | n | n | x | n | n
C[C@H](CO)N1C[C@H](C)[C@@H](CN(C)Cc2ccc(C(F)(F)F)cc2)Oc2ccc(N(C)C)cc2CC1=O | n | 33.4 | n | u | 16.6 | n
CN(C)c1ccc(/C=C2/SC(=O)N(CCN=C3NS(=O)(=O)c4ccccc43)C2=O)cc1 | x | n | n | n | 18.1 | n
CCOc1ccc(NC(=O)c2ccccc2NC(=O)CN2CCCCCC2)cc1 | n | n | n | n | n | n
Cc1[nH]c2ccccc2c1/C=N/NC(=O)c1ccccc1 | n | n | n | n | n | n
C[C@@H]1CN([C@@H](C)CO)C(=O)c2cc(NS(C)(=O)=O)ccc2O[C@H]1CN(C)S(=O)(=O)c1ccccc1 | n | x | x | n | x | x
O=S(=O)(Nc1cccc(S(=O)(=O)N2CCCC2)c1)c1cccs1 | n | n | n | 115.6 | x | n
C/C=C/c1ccc2c(c1)O[C@@H](CN(C)C(=O)C1CCC1)[C@H](C)CN([C@H](C)CO)S2(=O)=O | n | x | x | n | x | x
Cc1ccc(S(=O)(=O)N(C)C[C@H]2Oc3ccc(N(C)C)cc3C(=O)N([C@H](C)CO)C[C@@H]2C)cc1 | n | n | n | n | n | n
CC(=O)C1=C(O)C(=Cc2ccccc2)OC1=O | n | n | n | x | 20.0 | n
C[n+]1ccccc1C1CCCC/C1=N\NC(N)=S (centres undefined) | n | n | 43 | x | n | n
C[C@H]1CN([C@@H](C)CO)C(=O)c2cc(C#CC3CCCCC3)cnc2O[C@@H]1CN(C)Cc1ccncc1 | n | n | n | n | n | n
C[C@H](CO)N1C[C@H](C)[C@@H](CN(C)Cc2ccccc2)Oc2cc(C3=CCCC3)ccc2S1(=O)=O | n | n | n | n | 17 | n
